Our source for the MIC values is ChEMBL document CHEMBL1649468, “AAC(6')-Iaf, a novel aminoglycoside 6'-N-acetyltransferase from multidrug-resistant Pseudomonas aeruginosa clinical isolates” (2009).

For assay [1], the system named is Pseudomonas aeruginosa. Description: Antimicrobial activity against Pseudomonas aeruginosa isolate IMCJ798 by microdilution method. The format is functional. An outline of the steps:
(§1)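 Broth microdilution MIC following CLSI-recommended protocols, tested on multidrug-resistant clinical P. aeruginosa isolates against a panel of individual aminoglycosides. MIC reported in μg/ml.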
(In broth dilution the organism is exposed to a series of concentrations in liquid medium.)

Assay [2] has as its system Pseudomonas aeruginosa. The assay can be described thus: Antimicrobial activity against Pseudomonas aeruginosa isolate IMCJ799 by microdilution method. The format is functional. An outline of the steps:
as §1

Assay [3] concerns Escherichia coli. The assay can be described thus: Antimicrobial activity against Escherichia coli JM109 transformant harboring pSTV28 plasmid by microdilution method.
For assay [4], the system named is Escherichia coli. Description: Antimicrobial activity against Escherichia coli JM109 transformant harboring pSTV28 plasmid expressing aac(6')-Iaf wild type gene by microdilution method. The format is functional. An outline of the steps:
(§2)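 Broth microdilution MICs followed CLSI protocols. The test strains were E. coli JM109 carrying the vector pSTV28 alone or pSTV28 bearing aac(6′)-Iaf (wild type or TTG→ATG start codon). Each strain was tested in Mueller-Hinton broth containing chloramphenicol (30 μg/ml) plus serial dilutions of individual aminoglycosides. MICs are reported in μg/ml.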

Assay [5] relates to Escherichia coli. Description: Antimicrobial activity against Escherichia coli JM109 transformant harboring pSTV28 plasmid expressing aac(6')-Iaf (TTG-ATG) mutant gene by microdilution method. The assay is classed as functional. An outline of the steps:
as §2

For assay [6], the system named is Pseudomonas aeruginosa. The assay can be described thus: Antimicrobial activity against multidrug resistant Pseudomonas aeruginosa isolate IMCJ2S1 by microdilution method. The format is functional.
For assay [7], the system named is Pseudomonas aeruginosa. Description: Antimicrobial activity against rifampin-resistant Pseudomonas aeruginosa ATCC 27853 by microdilution method. The format is functional.
Assay [8] deals with Pseudomonas aeruginosa. The assay can be described thus: Antimicrobial activity against multidrug resistant Pseudomonas aeruginosa by microdilution method. The format is functional.
Assay [9] has as its system Pseudomonas aeruginosa. The assay can be described thus: Antimicrobial activity against Pseudomonas aeruginosa isolate IMCJ798 by microdilution method in presence of beta-lactamase inhibitor Tazobactam. The assay is classed as functional.
The test system of assay [10] is Pseudomonas aeruginosa. The assay can be described thus: Antimicrobial activity against Pseudomonas aeruginosa isolate IMCJ799 by microdilution method in presence of beta-lactamase inhibitor Tazobactam. The format is functional.
Assay [11] relates to Pseudomonas aeruginosa. Description: Antimicrobial activity against multidrug resistant Pseudomonas aeruginosa isolate IMCJ2S1 by microdilution method in presence of beta-lactamase inhibitor Tazobactam. The assay is classed as functional.
Assay [12] deals with Pseudomonas aeruginosa. The assay can be described thus: Antimicrobial activity against rifampin-resistant Pseudomonas aeruginosa ATCC 27853 by microdilution method in presence of beta-lactamase inhibitor Tazobactam. The assay is classed as functional.

One may read the MIC as the smallest concentration in the dilution series that meets the test's criterion for growth inhibition.

In brackets after ≈: the same amount, converted by molar mass. Some results are limits rather than exact numbers.

For `NC[C@@H]1O[C@H](O[C@H]2[C@@H](O)[C@H](O[C@@H]3[C@@H](O)[C@H](N)C[C@H](N)[C@H]3O[C@H]3O[C@H](CN)[C@@H](O)[C@H](O)[C@H]3N)O[C@@H]2CO)[C@H](N)[C@@H](O)[C@@H]1O` [FRAMYCETIN], the MIC was found to be 8 µg/mL (≈ 13 µM) in assay [1]; 8 µg/mL (≈ 13 µM) in assay [2]; 2 µg/mL (≈ 3.25 µM) in assay [3]; 4 µg/mL (≈ 6.51 µM) in [4]; 4 µg/mL (≈ 6.51 µM) in assay [5].

Turning to `CN[C@@H]1[C@@H](O)[C@@H](O[C@@H]2[C@@H](O)[C@H](O[C@H]3OC(CN)=CC[C@H]3N)[C@@H](N)C[C@H]2N)OC[C@]1(C)O` [SISOMICIN], the minimal inhibitory concentration (MIC) in assay [1] was found to be 32 µg/mL (≈ 71.5 µM); in assay [2], 32 µg/mL (≈ 71.5 µM); in assay [3] it was 0.5 µg/mL (≈ 1.12 µM); in assay [4] it was 1 µg/mL (≈ 2.23 µM); in [5], 2 µg/mL (≈ 4.47 µM).

As for `CN[C@@H]1[C@@H](O)C(O[C@@H]2[C@@H](O)[C@H](OC3O[C@H](CN)[C@@H](O)[C@H](O)[C@H]3O)[C@@H](N)C[C@H]2NC(=O)[C@@H](O)CN)OC[C@]1(C)O` (some centres undefined) [ISOPAMICIN], the MIC was above 128 µg/mL in [1]; above 128 µg/mL in assay [2]; 1 µg/mL (≈ 1.76 µM) in assay [3]; 4 µg/mL (≈ 7.02 µM) in assay [4]; 16 µg/mL (≈ 28.1 µM) in assay [5].

With `CC(C)(O/N=C(\C(=O)N[C@@H]1C(=O)N2C(C(=O)[O-])=C(C[n+]3ccccc3)CS[C@H]12)c1csc(N)n1)C(=O)O` [CEFTAZIDIME], the MIC in assay [1] is 512 µg/mL (≈ 937 µM); in assay [2] it was 512 µg/mL (≈ 937 µM); in assay [6] it was 512 µg/mL (≈ 937 µM); in assay [7] it was below 1 µg/mL.

Regarding `CCN1CCN(C(=O)N[C@@H](C(=O)N[C@@H]2C(=O)N3[C@@H]2SC(C)(C)[C@@H]3C(=O)O)c2ccccc2)C(=O)C1=O` [PIPERACILLIN], the MIC in assay [1] was 256 µg/mL (≈ 495 µM); in assay [2], 256 µg/mL (≈ 495 µM); in assay [6], 256 µg/mL (≈ 495 µM); in assay [7], below 4 µg/mL.

On to `CC1COc2c(N3CCN(C)CC3)c(F)cc3c(=O)c(C(=O)O)cn1c23` (centres undefined) [OFLOXACIN], for which the MIC in assay [1] is above 128 µg/mL; in [2], above 128 µg/mL; in [7], below 0.5 µg/mL; in assay [8], at least 4 µg/mL.

Regarding `NCC[C@H](O)C(=O)N[C@@H]1C[C@H](N)[C@@H](O[C@H]2O[C@H](CN)CC[C@H]2N)[C@H](O)[C@H]1O[C@H]1O[C@H](CO)[C@@H](O)[C@H](N)[C@H]1O` [ARBEKACIN], the MIC was 8 µg/mL (≈ 14.5 µM) in [1]; 16 µg/mL (≈ 29 µM) in assay [2]; 2 µg/mL (≈ 3.62 µM) in [6]; below 0.5 µg/mL in assay [7]; 2 µg/mL (≈ 3.62 µM) in [3]; 4 µg/mL (≈ 7.24 µM) in assay [4]. The molecule further gave an MIC in assay [5] of 4 µg/mL (≈ 7.24 µM).

Consider `C[C@]1(Cn2ccnn2)[C@H](C(=O)O)N2C(=O)C[C@H]2S1(=O)=O` [TAZOBACTAM], for which the MIC in assay [9] stood at 256 µg/mL; in [10] it was 256 µg/mL; in assay [11], 256 µg/mL; in assay [12], 4 µg/mL.

With `C[C@@H](O)[C@H]1C(=O)N2C(C(=O)O)=C(SCCNC=N)C[C@H]12` [IMIPENEM ANHYDROUS], the MIC in assay [1] came to 128 µg/mL (≈ 428 µM); in assay [2] it was 128 µg/mL (≈ 428 µM); in assay [6], 128 µg/mL (≈ 428 µM); in assay [7], 4 µg/mL (≈ 13.4 µM).

Take `NCC[C@H](O)C(=O)N[C@@H]1C[C@H](N)[C@@H](O[C@H]2O[C@H](CN)[C@@H](O)[C@H](O)[C@H]2O)[C@H](O)[C@H]1O[C@H]1O[C@H](CO)[C@@H](O)[C@H](N)[C@H]1O` [AMIKACIN]: the MIC was 128 µg/mL (≈ 219 µM) in [1]; 128 µg/mL (≈ 219 µM) in assay [2]; 128 µg/mL (≈ 219 µM) in assay [6]; 2 µg/mL (≈ 3.42 µM) in assay [7]; 1 µg/mL (≈ 1.71 µM) in assay [3]; 16 µg/mL (≈ 27.3 µM) in assay [4]. Besides, the values for the MIC in assay [5] and in [8] were 32 µg/mL (≈ 54.6 µM) and at least 32 µg/mL, respectively.

As to `NC[C@H]1O[C@H](O[C@H]2[C@H](O)[C@@H](O[C@H]3O[C@H](CO)[C@@H](O)[C@H](N)[C@H]3O)[C@H](N)C[C@@H]2N)[C@H](N)C[C@@H]1O` [TOBRAMYCIN], the MIC came to 32 µg/mL (≈ 68.4 µM) in assay [1]; 32 µg/mL (≈ 68.4 µM) in assay [2]; 0.125 µg/mL (≈ 0.267 µM) in assay [3]; 4 µg/mL (≈ 8.56 µM) in [4]; 4 µg/mL (≈ 8.56 µM) in assay [5].

For the molecule `C[C@@H](O)[C@H]1C(=O)N2C(C(=O)O)=C(S[C@@H]3CN[C@H](C(=O)N(C)C)C3)[C@H](C)[C@H]12` [MEROPENEM], the MIC in [1] was above 512 µg/mL; in assay [2], above 512 µg/mL; in assay [6], 512 µg/mL (≈ 1340 µM); in assay [7] it was 1 µg/mL (≈ 2.61 µM); in assay [8], at least 16 µg/mL.

As to `NC[C@@H]1CC[C@@H](N)[C@@H](O[C@H]2[C@H](O)[C@@H](O[C@H]3O[C@H](CO)[C@@H](O)[C@H](N)[C@H]3O)[C@H](N)C[C@@H]2N)O1` [DIBEKACIN], the MIC is above 128 µg/mL in assay [1]; above 128 µg/mL in assay [2]; 1 µg/mL (≈ 2.21 µM) in assay [3]; 16 µg/mL (≈ 35.4 µM) in assay [4]; 32 µg/mL (≈ 70.9 µM) in assay [5].

For `NC[C@H]1O[C@H](O[C@H]2[C@H](O)[C@@H](O[C@H]3O[C@H](CO)[C@@H](O)[C@H](N)[C@H]3O)[C@H](N)C[C@@H]2N)[C@H](O)[C@@H](O)[C@@H]1O` [KANAMYCIN], the MIC in assay [1] was above 128 µg/mL; in assay [2], above 128 µg/mL; in assay [3] it was 2 µg/mL (≈ 4.13 µM); in [4], 64 µg/mL (≈ 132 µM); in assay [5] it was 128 µg/mL (≈ 264 µM).

On to `CCN[C@@H]1C[C@H](N)[C@@H](O[C@H]2OC(CN)=CC[C@H]2N)[C@H](O)[C@H]1O[C@H]1OC[C@](C)(O)[C@H](NC)[C@H]1O` [NETILMICIN], for which the minimal inhibitory concentration (MIC) in [1] is above 128 µg/mL; in assay [2], above 128 µg/mL; in assay [3], 0.5 µg/mL (≈ 1.05 µM); in assay [4] it was 8 µg/mL (≈ 16.8 µM); in assay [5], 8 µg/mL (≈ 16.8 µM).

As for `C[C@H]1[C@H](NC(=O)/C(=N\OC(C)(C)C(=O)O)c2csc(N)n2)C(=O)N1S(=O)(=O)O` [AZTREONAM], the MIC is 64 µg/mL (≈ 147 µM) in assay [1], 64 µg/mL (≈ 147 µM) in assay [2], 128 µg/mL (≈ 294 µM) in assay [6] and 2 µg/mL (≈ 4.59 µM) in assay [7].

In the case of GENTAMICIN, the MIC is 4 µg/mL in [1]; 2 µg/mL in assay [2]; 16 µg/mL in [6]; below 1 µg/mL in assay [7]; 1 µg/mL in assay [4]; 1 µg/mL in assay [5].

For POLYMYXIN B, the MIC was determined as 4 µg/mL in assay [1], 4 µg/mL in assay [2], 2 µg/mL in [6] and 2 µg/mL in assay [7].
